The values that follow come from ChEMBL document CHEMBL1138914, “Design, synthesis, and structure-activity relationships of novel 2-substituted pyrazinoylguanidine epithelial sodium channel blockers: drugs for cystic fibrosis and chronic bronchitis” (J Med Chem, 2006).

For the assay, the system named is Epithelial cell. The assay is described as follows: Recovery of short-circuit current in dog primary bronchial epithelial cells. It counts as functional, Canis lupus familiaris. The gist of the method:
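Canine primary bronchial epithelial monolayers in modified Ussing chambers, KRB pH 7.4, 37 °C, voltage clamped to 0 mV. After a full apical concentration-effect series, the mucosal bath was replaced with KRB three consecutive times. Short-circuit current was read 3 min after the third wash and expressed as percent of starting (basal) current.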
For the molecule `N/C(=N\C(=O)c1nc(Cl)c(N)nc1N)NCCCc1ccccc1`, the Activity is 23%.

Molecule `N/C(=N\C(=O)c1nc(Cl)c(N)nc1N)NCCCCc1ccc(O)cc1` had an Activity of 24%.

Molecule `N/C(=N\C(=O)c1nc(Cl)c(N)nc1N)NCCCCc1ccc(OCCO)cc1` yielded an Activity of 29%.

For the molecule `N/C(=N\C(=O)c1nc(Cl)c(N)nc1N)NCCc1ccc(O)cc1`, the Activity is listed as 65%.

Turning to `N/C(=N\C(=O)c1nc(Cl)c(N)nc1N)NCCCCc1ccc(OC2O[C@H](C(=O)O)[C@@H](O)[C@H](O)[C@H]2O)cc1` (some centres not stated), the Activity was 86%.

For `N/C(=N\C(=O)c1nc(Cl)c(N)nc1N)NCCCCc1ccccc1O`, the Activity worked out at 11%.

On to `N/C(=N\C(=O)c1nc(Cl)c(N)nc1N)NCCCCc1ccc(OC[C@@H](O)CO)cc1`, for which the Activity came to 18%.

The molecule `COC(=O)c1ccc(CCCC/N=C(\N)NC(=O)c2nc(Cl)c(N)nc2N)cc1` returned an Activity of 13%.

Consider `N/C(=N\C(=O)c1nc(Cl)c(N)nc1N)NCCCCc1ccc(OCCCO)cc1`, for which the Activity worked out at 17%.

`N/C(=N\C(=O)c1nc(Cl)c(N)nc1N)NCCCCc1ccc(CO)cc1` showed an Activity of 20%.

Turning to `N/C(=N\C(=O)c1nc(Cl)c(N)nc1N)NCCCCc1ccccc1OCCO`, the Activity is 21%.

For the molecule `N/C(=N\C(=O)c1nc(Cl)c(N)nc1N)NCCCCc1cccc(OCCO)c1`, the Activity came to 30%.

`N/C(=N\C(=O)c1nc(Cl)c(N)nc1N)NCCCCc1ccc(OCC(O)CO)cc1` (configuration not stated) [552-02 FREE BASE] showed an Activity of 20%.

As to `COc1ccc(CCCC/N=C(\N)NC(=O)c2nc(Cl)c(N)nc2N)cc1`, the Activity turned out to be 19%.

On to `N/C(=N\C(=O)c1nc(Cl)c(N)nc1N)NCCCCCc1ccc(O)cc1`, for which the Activity was determined as 29%.

In the case of `N/C(=N\C(=O)c1nc(Cl)c(N)nc1N)NCCCc1ccc(O)cc1`, the Activity is reported as 65%.

In the case of `CCCCCCCC/N=C(\N)NC(=O)c1nc(Cl)c(N)nc1N`, the Activity is 7%.

Regarding `N/C(=N\C(=O)c1nc(Cl)c(N)nc1N)NCCCCc1cccc(OCC(O)CO)c1` (configuration not stated), the Activity is given as 37%.

`N=C(N)NC(=O)c1nc(Cl)c(N)nc1N` [AMILORIDE] returned an Activity of 96%.

The molecule `COc1ccc(CCCCC/N=C(\N)NC(=O)c2nc(Cl)c(N)nc2N)cc1` showed an Activity of 5.5%.

In turn, `N/C(=N\C(=O)c1nc(Cl)c(N)nc1N)NCCCCc1ccccc1OCC(O)CO` (configuration not stated) returned an Activity of 63%.

`N/C(=N\C(=O)c1nc(Cl)c(N)nc1N)NCc1ccccc1` [BENZAMIL] returned an Activity of 47%.

With `N/C(=N\C(=O)c1nc(Cl)c(N)nc1N)NCCc1ccccc1`, the Activity is listed as 21%.

Molecule `N/C(=N\C(=O)c1nc(Cl)c(N)nc1N)NCCCCCc1ccccc1` showed an Activity of 6%.

On to `N/C(=N\C(=O)c1nc(Cl)c(N)nc1N)NCCCCc1ccc(OCCC(=O)O)cc1`, for which the Activity came out at 65%.

With `N/C(=N\C(=O)c1nc(Cl)c(N)nc1N)NCCCCc1ccc(OS(=O)(=O)O)cc1`, the Activity worked out at 53%.

On to `N/C(=N\C(=O)c1nc(Cl)c(N)nc1N)NCCCCCCCCc1ccccc1`, for which the Activity is on record as 12%.

The molecule `N=C(NC(=O)c1nc(Cl)c(N)nc1N)Nc1ccccc1` registered an Activity of 15%.

The molecule `COc1ccc(COCC/N=C(\N)NC(=O)c2nc(Cl)c(N)nc2N)cc1` had an Activity of 72%.

`CCCCCC/N=C(\N)NC(=O)c1nc(Cl)c(N)nc1N` yielded an Activity of 24%.

With `N/C(=N\C(=O)c1nc(Cl)c(N)nc1N)NCCO`, the Activity is 77%.

For the molecule `N/C(=N\C(=O)c1nc(Cl)c(N)nc1N)NCCCCc1ccc(OCC(=O)O)cc1`, the Activity was determined as 79%.

Molecule `N/C(=N\C(=O)c1nc(Cl)c(N)nc1N)NCCCCc1ccc(O)c(O)c1` gave an Activity of 45%.

Molecule `N/C(=N\C(=O)c1nc(Cl)c(N)nc1N)NCCCCc1cccc(O)c1` showed an Activity of 14%.

The molecule `N/C(=N\C(=O)c1nc(Cl)c(N)nc1N)NCCCCc1ccc(C(=O)O)cc1` yielded an Activity of 65%.

As for `N/C(=N\C(=O)c1nc(Cl)c(N)nc1N)NCCCOc1ccc(O)cc1`, the Activity came out at 73%.

As for `N/C(=N\C(=O)c1nc(Cl)c(N)nc1N)NCCCCc1ccccc1`, the Activity turned out to be 16%.

In turn, `COc1ccc(CCC/N=C(\N)NC(=O)c2nc(Cl)c(N)nc2N)cc1` gave an Activity of 57%.

Molecule `N/C(=N\C(=O)c1nc(Cl)c(N)nc1N)NCCCCCCc1ccccc1` yielded an Activity of 12%.

In the case of `N/C(=N\C(=O)c1nc(Cl)c(N)nc1N)NCCCCc1ccc(OC[C@H](O)CO)cc1`, the Activity worked out at 25%.

Consider `COc1ccc(OCCC/N=C(\N)NC(=O)c2nc(Cl)c(N)nc2N)cc1`, for which the Activity is listed as 25%.

Take `N/C(=N\C(=O)c1nc(Cl)c(N)nc1N)NCCCCc1ccc(N)cc1`: the Activity amounted to 36%.
